Shown are actives, neighbours in structure and some others; about 2.9% of the full set was active somewhere.
C2C12 statin = suppressors of simvastatin-induced myotoxicity in C2C12 myotubes; ATP luminescence, 48 h; scaled: DMSO 0, geranylgeraniol control 100; rescue of ATP level, % at 7.49 µM; 0.78% of 330,000 active; AID 602340;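 active means mean ATP rescue above about 67%, or every replicate alone reaching that limit, limit read from the data, passing the limit was not always enough; inconclusive means no clear call, values can overlap the other calls; inactive means mean under the limit and some replicate under it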;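 further: myotubes were challenged with 10 µM simvastatin during compound exposure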
SIRT5 block = sirtuin-5 (human) deacylase inhibition; 1.1% of 330,000 active; Purified SirT5, succinyl-peptide AMC, trypsin-coupled fluorescence; inhibition, % at 15 µM; Q9NXA8; in the data active means inhibition above about 15%; inconclusive means no clear call, values can overlap the other calls
Target sequence (Q9NXA8 whole entry, looked up): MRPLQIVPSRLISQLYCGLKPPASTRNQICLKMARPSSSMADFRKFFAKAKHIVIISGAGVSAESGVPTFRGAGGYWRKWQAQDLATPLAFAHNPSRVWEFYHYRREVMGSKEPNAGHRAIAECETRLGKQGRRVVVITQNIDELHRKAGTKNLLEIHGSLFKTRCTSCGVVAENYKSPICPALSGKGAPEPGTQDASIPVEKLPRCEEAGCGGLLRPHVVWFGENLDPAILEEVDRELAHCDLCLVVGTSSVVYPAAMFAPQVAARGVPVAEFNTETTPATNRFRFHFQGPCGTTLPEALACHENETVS
S100A4 MyoIIA = inhibitors of human S100A4 binding to myosin IIA peptide | inhibition, % at 10.7 µM | 0.14% of 360,000 active | S100A4/TAMRA-MyoIIA peptide fluorescence polarization | AID 652163;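 active means mean inhibition of at least 70% across replicates, with every replicate also reaching that level; inconclusive means mean inhibition reaches 70% but some replicates fall short; inactive means mean inhibition below 70%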
Target sequence (P26447 whole entry, looked up): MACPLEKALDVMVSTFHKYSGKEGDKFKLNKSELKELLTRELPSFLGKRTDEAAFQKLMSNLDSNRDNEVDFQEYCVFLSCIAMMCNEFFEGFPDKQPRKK
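System – human S100A4 monomer protein, biochemical binding assay · Buffer or medium – Calcium-containing HEPES buffer, pH 7.2 · Timing – 5 min between mix addition and reading · Also added – TAMRA-labelled myosin IIA heavy-chain peptide probe, 5 nM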
PGC1a acetyl inh = modulators of PGC1a acetylation. U2OS PGC1a acetylation, AlphaScreen anti-acetyl-lysine; with virally co-expressed GCN5 acetyltransferase. 0.17% of 350,000 active. inhibition, % at 15.6 µM;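 active means every replicate shows inhibition of at least 40%; inconclusive means mean inhibition at least 40% but some replicate below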;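 further: 0% = neutral control wells and 100% = positive control wells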
DENV2 CPE = protects cells from dengue virus 2 cytopathic effect; DENV2-infected cells, cytopathic effect rescue, plate reader; CPE inhibition, % at 9.99 µM; 1.7% of 350,000 active; AID 651640; in the data active means CPE inhibition above about 20%, passing the limit was not always enough; inconclusive means no clear call, values can overlap the other calls; tested in BHK-21 cells;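 further: 0% = median of neutral control wells and 100% = median of positive control wells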
An asterisk follows results filed as active; ? = inconclusive; . = not tested or not shown; ! = repeats disagree.

SMILES	C2C12 statin	SIRT5 block	S100A4 MyoIIA	PGC1a acetyl inh	DENV2 CPE
COc1ccc(-c2nc3ccc(C)cn3c2Cc2cccc(F)c2)cc1OC	9	-7	-5	-4	33*
O=C(NCCC1CCCCN1S(=O)(=O)c1ccccc1)C(=O)NCc1ccccn1 (centres undefined)	-5	3	-2	-22	92*
Cc1ccccc1S(=O)(=O)N1C[C@@H](O)COC[C@@H]2O[C@H](CC(=O)N3CCC(Cc4ccccc4)CC3)CC[C@H]21	-10	5	1	13	5
CCOC(=O)c1cc(NC(=O)Nc2ccccc2Cl)c(C)nc1C	.	0	-7	8	-1
Cc1noc(C)c1NC(=O)Nc1cccc2c1O[C@H](CN(C)Cc1ccc3c(c1)OCO3)[C@@H](C)CN([C@@H](C)CO)C2=O	5	2	11	-1	21*
Cc1nn(Cc2ccc(Cl)cc2)c(C)c1NC(=O)c1ccc([N+](=O)[O-])cc1	.	-3	-2	.	34*
CCCNC(=O)N1CC2(C1)CN(C(C)=O)[C@@H](CO)c1[nH]c3cc(OC)ccc3c12	.	.	.	-3	-17
C[C@H](CO)N1C[C@H](C)[C@H](CN(C)C(=O)CCCN(C)C)OCCCC[C@H](C)Oc2ccc(NC(=O)CCC(F)(F)F)cc2C1=O	26	-8	-5	9	1
CCn1c(CN2c3ccccc3Sc3ccccc32)n[nH]c1=S	86*	-5	-1	-2	13
CCCn1nc2cc(C(=O)NCc3ccc4c(c3)OCO4)ccc2c1OCC	13	.	-10	.	-2
CN1C(=O)N[C@@H]2c3ccccc3O[C@@]1(C)[C@@H]2COC(=O)c1ccccc1	.	-3	10	-1	-1
C/C(NCc1cccnc1)=C(\C#N)C(=O)NCc1ccccc1	104*	.	.	5	.
CC(C)(C)c1cc[n+](-c2nc([O-])sc2C=O)cc1	.	-2	-1	.	-7
C[C@H](CO)N1C[C@H](C)[C@H](CN(C)S(C)(=O)=O)Oc2ccc(NS(=O)(=O)c3ccc(F)cc3)cc2C1=O	.	.	.	-13	.
CN(C)CC(=O)N[C@@H]1CC[C@H](CCNC(=O)C2CCCCC2)O[C@H]1CO	-2	1	0	-1	0
C[C@H]1CN([C@@H](C)CO)C(=O)c2cc(C#Cc3cccc(F)c3)cnc2O[C@@H]1CN(C)CC1CCCC1	.	23*	-1	-18	15
Cc1cccc(-c2ccc([C@@H]3[C@@H](CO)N4CCCCN(S(=O)(=O)c5cccc(C)c5)C[C@@H]34)cc2)c1	.	5	0	1	21*
C[C@@H]1CN([C@H](C)CO)C(=O)Cc2cc(NC(=O)C3CCCCC3)ccc2O[C@@H]1CN(C)Cc1ccc(-c2ccccc2)cc1	-94	102*	2	-2	9
COc1ccc(CCN2CC(C(=O)NCCc3ncccc3C)CCC2=O)cc1 (centres undefined)	-3	2	5	.	34*
COc1cc(Br)c(-c2sc(Nc3ccccc3)n[n+]2-c2ccc(F)cc2)cc1OC	135*	2	-2	6	8
C[C@H](CO)N1C[C@H](C)[C@H](CN(C)Cc2ccc3c(c2)OCO3)Oc2ccc(NC(=O)Nc3ccc(C(F)(F)F)cc3)cc2CC1=O	-19	-1	3	4	54*
O=C(C[C@H]1C[C@@H]2c3cc(NS(=O)(=O)c4ccc(F)cc4)ccc3O[C@@H]2[C@H](CO)O1)NCc1ccc(-c2ccccc2)cc1	31	?	3	0	0
CC(C)(C)NC(=O)c1cccc(NC(=O)c2ccc3c(c2)C(=O)N(C(C)(C)C)C3=O)c1	-34	2	1	7	44*
CCOC(=O)CC1C(=O)NCCN1C1CCCC1 (centres undefined)	.	20*	2	7	5
Cc1cc2c3c(c1)C(C)(c1ccccc1)CC(C)(C)N3C(=O)C21C(C#N)=C(N)OC2=C1C(=O)CC(C)(C)C2 (centres undefined)	35	.	.	1	.
SMILES	C2C12 statin	SIRT5 block	S100A4 MyoIIA	PGC1a acetyl inh	DENV2 CPE
C=CCn1c(=O)[nH]c(=O)c2c(N)c(C(=O)c3ccc(OC)cc3)sc21	135*	5	3	14	.
C[C@@H]1CN([C@@H](C)CO)C(=O)c2cc(/C=C/c3ccccc3)cnc2O[C@H]1CN(C)C(=O)Cc1cccnc1	-3	-8	-5	10	0
Cc1nc2scc(C)n2c(=O)c1S(=O)(=O)Nc1ccc(N2CCOCC2)cc1	10	11	5	-4	-6
O=C(c1ccc(F)cc1)N1CCC(N2CCOCC2)CC1	.	.	.	4	.
O=S(=O)(Cc1ccccc1)N1CCCCN2[C@H](CO)[C@H](c3ccc(-c4cccnc4)cc3)[C@H]2C1	16	10	-10	5	17
Cc1ccc(Sc2c([N+](=O)[O-])c(=O)n(C)c3ccccc23)cc1	90*	-3	-8	.	9
CCC(C)(C)NC(=O)Cn1c(=O)oc2cc(S(=O)(=O)N3CC(C)CC(C)C3)ccc21 (centres undefined)	1	-2	-2	-3	1
COc1ccc(-n2nnnc2SCC(=O)N2CCCc3ccccc32)cc1OC	128*	.	.	-4	.
COc1ccc(-c2cc(=O)c3c(OC)c(OC)c(OC)c(OC)c3o2)cc1OC	-10	2	1	5	-3
CCNC(=O)N(C)[C@H]1C[C@H]2c3[nH]c4c(-c5ccc6c(c5)OCO6)cccc4c3CCN2C(=O)[C@H]1[C@H](C)O	.	0	4	.	-10
COc1ccc(S(=O)(=O)N2CCN(Cc3ccc(OCCO)cc3)CC2)cc1	.	-3	1	.	-8
CCCNC(=O)Nc1ccc2c(c1)OC[C@H](C)N(C(=O)C1CC1)C[C@H](C)[C@H](OC)CN(C)C2=O	7	6	4	-8	2
COc1cc(-c2cnc3c(NC=O)cc(-c4cccc(C(F)(F)F)c4)cn23)cc(OC)c1OC	-19	.	-1	-2	13
COc1ccccc1Cn1c(=S)[nH]c2cc(C(=O)N3CC(C)CC(C)C3)ccc2c1=O (centres undefined)	-10	4	3	.	22*
CC=Cc1ccc2n(c1=O)C[C@@H]1[C@@H](CO)[C@H](C(=O)NCc3ccncn3)N(C(=O)C3CCCC3)[C@H]21 (mixture of isomers)	.	-2	4	-6	-5
COc1ccccc1-c1ccc2c(c1)O[C@@H](CN(C)S(=O)(=O)c1ccccc1)[C@H](C)CN([C@H](C)CO)S2(=O)=O	-92	19*	-1	-11	-5
C[C@H](NC(=O)C[C@H]1C[C@H]2c3cc(NC(=O)NC4CCCC4)ccc3O[C@H]2[C@H](CO)O1)c1ccccc1	4	-2	2	0	28*
CC(C)Nc1nc(NC(C)C)nc(N(C)n2cnnc2)n1	98*	.	.	-7	.
